These results are taken from ChEMBL document CHEMBL3808289, “Discovery of a Selective Series of Inhibitors of Plasmodium falciparum HDACs” (ACS Med Chem Lett, 2016).

Usually EC50 stands for the concentration needed to bring the measured effect to its halfway point. Usually CC50 stands for the concentration that lowers cell viability or growth by half. The term IC50 denotes the midpoint of a concentration-inhibition curve. The clearance is the rate of elimination divided by the concentration.

Series [1] has as its target Histone deacetylase 2 (Homo sapiens) (UniProt Q92769). Briefly: Inhibition of human HDAC2 at 5 uM.
For the next series, the system named is Plasmodium falciparum. Description: Antimalarial activity against Plasmodium falciparum 3D7 infected human erythrocytes assessed as parasite growth inhibition after 72 hrs by spectrophotometry. The class given is functional, organism-based. The following applies: 3D7, 72 h. The procedure, abridged:
(§1)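 Cell-based read-outs (parasite growth in erythrocytes; class I HDAC activity in HeLa) were run with multiple repetitions of each assay to limit variability.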

A short description of series [2]: Cytotoxicity against human HeLa cells assessed as cell viability after 72 hrs by CellTiter-Glo assay. It is filed as cell-based. In general terms: ATP-based viability assays read luminescence as a measure of living cells.
The nature of series [3]: Cytotoxicity against human HUVEC cells assessed as cell viability after 72 hrs by CellTiter-Glo assay. The class given is cell-based.
The target in series [4] is T1, Histone deacetylase 1 (Homo sapiens, UniProt Q13547). Briefly: Inhibition of recombinant human His-tagged HDAC1 expressed in insect cells preincubated for 10 mins followed by addition of FLUOR DE LYS as fluorescent substrate measured after 1 hr by spectrophotometry.
The target of series [5] is T2, Protein deacetylase HDAC6 (Homo sapiens) (UniProt Q9UBN7).
T2 sequence (whole entry): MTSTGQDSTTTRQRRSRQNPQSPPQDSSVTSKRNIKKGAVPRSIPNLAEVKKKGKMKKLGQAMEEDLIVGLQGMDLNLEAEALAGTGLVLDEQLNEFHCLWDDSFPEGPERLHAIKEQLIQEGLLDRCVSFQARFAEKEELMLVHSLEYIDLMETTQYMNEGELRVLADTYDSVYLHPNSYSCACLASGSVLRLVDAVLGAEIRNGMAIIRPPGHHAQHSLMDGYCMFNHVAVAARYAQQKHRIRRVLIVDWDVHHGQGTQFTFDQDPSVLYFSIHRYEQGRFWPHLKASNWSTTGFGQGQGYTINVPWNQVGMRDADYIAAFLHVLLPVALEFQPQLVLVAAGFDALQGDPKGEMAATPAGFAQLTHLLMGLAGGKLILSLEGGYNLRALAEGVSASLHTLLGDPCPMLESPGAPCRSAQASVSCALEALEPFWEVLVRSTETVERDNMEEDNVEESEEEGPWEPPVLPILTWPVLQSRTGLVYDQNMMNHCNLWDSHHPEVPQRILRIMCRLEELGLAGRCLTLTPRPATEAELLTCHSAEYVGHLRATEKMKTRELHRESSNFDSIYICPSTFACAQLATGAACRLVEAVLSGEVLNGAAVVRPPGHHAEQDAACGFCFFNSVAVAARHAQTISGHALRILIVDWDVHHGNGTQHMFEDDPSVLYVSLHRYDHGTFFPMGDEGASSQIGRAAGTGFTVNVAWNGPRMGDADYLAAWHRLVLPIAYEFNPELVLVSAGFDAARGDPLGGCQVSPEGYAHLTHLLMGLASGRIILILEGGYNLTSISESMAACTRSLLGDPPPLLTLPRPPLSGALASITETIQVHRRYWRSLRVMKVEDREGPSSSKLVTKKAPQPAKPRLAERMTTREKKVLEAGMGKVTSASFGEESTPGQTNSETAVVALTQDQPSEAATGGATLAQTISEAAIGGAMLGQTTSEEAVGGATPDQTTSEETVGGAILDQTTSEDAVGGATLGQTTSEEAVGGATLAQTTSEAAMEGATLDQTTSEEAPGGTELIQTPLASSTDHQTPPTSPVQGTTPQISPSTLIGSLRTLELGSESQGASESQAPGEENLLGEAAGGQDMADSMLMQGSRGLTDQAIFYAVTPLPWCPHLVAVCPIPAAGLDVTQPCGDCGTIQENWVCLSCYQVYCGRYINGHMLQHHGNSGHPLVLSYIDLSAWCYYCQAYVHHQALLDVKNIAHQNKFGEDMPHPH
Briefly: Inhibition of human HDAC6 at 5 uM.

Series [6] concerns the target T1, Histone deacetylase 1. Description: Inhibition of human HDAC1 at 5 uM.
Series [7] is described as follows: Intrinsic clearance in human liver microsomes at 1 uM by LC-MS/MS analysis. The class given is ADME. The conditions noted are these: read-out: CLH. (In general: Liver microsomes are vesicles of endoplasmic reticulum, rich in cytochrome P450 enzymes.)
Series [8] in a line: Clearance in NMRI mouse plasma 2 mg/kg, iv by LC-MS/MS analysis. It is filed as ADME, organism-based.
Series [9] concerns the target Histone deacetylase 5 (Homo sapiens) (UniProt Q9UQL6). Description: Inhibition of human HDAC5 at 5 uM.
The target in series [10] is Histone deacetylase 4 (Homo sapiens) (UniProt P56524). Description: Inhibition of human HDAC4 at 5 uM.
Series [11] in a line: Intrinsic clearance in CD1 mouse liver microsomes at 1 uM by LC-MS/MS analysis. The class given is ADME. The conditions noted are these: read-out: CLH.
In series [12] the target is T3, Histone deacetylase 7 (Homo sapiens) (UniProt Q8WUI4).
T3 sequence (whole entry): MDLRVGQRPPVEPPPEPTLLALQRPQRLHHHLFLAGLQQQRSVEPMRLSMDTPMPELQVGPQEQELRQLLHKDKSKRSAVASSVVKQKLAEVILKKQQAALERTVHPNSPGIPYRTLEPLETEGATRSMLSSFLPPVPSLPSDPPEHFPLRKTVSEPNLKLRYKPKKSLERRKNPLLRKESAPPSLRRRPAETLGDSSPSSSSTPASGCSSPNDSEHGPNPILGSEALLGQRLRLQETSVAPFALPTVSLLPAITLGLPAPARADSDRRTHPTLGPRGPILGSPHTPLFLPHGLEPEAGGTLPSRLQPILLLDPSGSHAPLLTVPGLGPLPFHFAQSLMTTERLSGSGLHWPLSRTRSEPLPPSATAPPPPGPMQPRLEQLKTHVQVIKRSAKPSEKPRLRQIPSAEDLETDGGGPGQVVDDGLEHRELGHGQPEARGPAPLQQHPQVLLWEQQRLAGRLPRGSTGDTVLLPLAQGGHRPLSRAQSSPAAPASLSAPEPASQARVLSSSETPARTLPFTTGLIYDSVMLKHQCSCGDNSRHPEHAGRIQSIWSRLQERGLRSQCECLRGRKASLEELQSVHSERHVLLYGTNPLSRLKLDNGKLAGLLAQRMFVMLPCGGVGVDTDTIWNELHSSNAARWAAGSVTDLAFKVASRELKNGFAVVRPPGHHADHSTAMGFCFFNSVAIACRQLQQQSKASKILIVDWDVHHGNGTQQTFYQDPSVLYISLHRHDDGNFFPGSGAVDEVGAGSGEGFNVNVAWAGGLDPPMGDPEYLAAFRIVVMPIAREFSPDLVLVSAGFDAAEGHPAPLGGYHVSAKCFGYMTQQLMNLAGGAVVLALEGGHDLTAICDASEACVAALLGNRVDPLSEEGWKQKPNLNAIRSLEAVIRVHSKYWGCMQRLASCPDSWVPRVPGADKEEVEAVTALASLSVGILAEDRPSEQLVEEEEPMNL
Briefly: Inhibition of human HDAC7 at 5 uM.

The nature of series [13]: Inhibition of HDAC1 in Plasmodium falciparum 3D7 infected in human erythrocytes assessed as histone H4 hyperacetylation at lysine8 residue by western blotting method. The class given is cell-based. The procedure, abridged: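 P. falciparum parasites inside erythrocytes were treated with increasing compound concentrations. Histone H4 lysine 8 acetylation was analysed, and the concentration giving hyperacetylation was expressed as an EC50.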
On the technique in general: Immunoblotting shows a protein as a band on a membrane.

The target of series [14] is Histone deacetylase 9 (Homo sapiens) (UniProt Q9UKV0). Description: Inhibition of human HDAC9 at 5 uM.
For the next series, the target named is Histone deacetylase 3 (Homo sapiens, UniProt O15379). Description: Inhibition of human HDAC3. An outline of the steps: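 HDAC3 was measured within a human HDAC enzyme panel (HDAC1–7 and 9), with concentrations tested up to 5 μM.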
Series [15] is described as follows: Intrinsic clearance in Han Wistar rat liver microsomes at 1 uM by LC-MS/MS analysis. It is filed as ADME. The following applies: read-out: CLH.
Series [16] can be described thus: Inhibition of class 1 histone deacetylase in human HeLa cells using FLUOR DE LYS as fluorescent substrate after 4 hrs by spectrophotometry. It is filed as cell-based. An outline of the steps:
as §1

The source made the active and inactive calls. No cut-off for these calls is given here.

T1 sequence (Q13547 whole entry): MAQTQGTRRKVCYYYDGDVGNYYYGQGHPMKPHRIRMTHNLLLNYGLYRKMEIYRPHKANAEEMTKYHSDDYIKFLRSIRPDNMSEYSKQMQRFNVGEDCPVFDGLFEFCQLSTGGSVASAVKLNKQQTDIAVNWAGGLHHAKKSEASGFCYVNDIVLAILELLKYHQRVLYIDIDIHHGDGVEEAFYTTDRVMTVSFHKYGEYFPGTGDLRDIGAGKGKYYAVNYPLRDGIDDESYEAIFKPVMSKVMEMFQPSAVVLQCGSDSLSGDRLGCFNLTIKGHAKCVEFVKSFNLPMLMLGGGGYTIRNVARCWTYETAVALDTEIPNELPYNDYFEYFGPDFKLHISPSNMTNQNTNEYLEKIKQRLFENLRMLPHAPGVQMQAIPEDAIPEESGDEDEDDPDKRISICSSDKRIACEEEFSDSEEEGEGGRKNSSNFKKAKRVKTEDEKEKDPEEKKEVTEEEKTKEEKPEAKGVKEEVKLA
Histone deacetylase 4 (Homo sapiens), sequence (P56524 whole entry): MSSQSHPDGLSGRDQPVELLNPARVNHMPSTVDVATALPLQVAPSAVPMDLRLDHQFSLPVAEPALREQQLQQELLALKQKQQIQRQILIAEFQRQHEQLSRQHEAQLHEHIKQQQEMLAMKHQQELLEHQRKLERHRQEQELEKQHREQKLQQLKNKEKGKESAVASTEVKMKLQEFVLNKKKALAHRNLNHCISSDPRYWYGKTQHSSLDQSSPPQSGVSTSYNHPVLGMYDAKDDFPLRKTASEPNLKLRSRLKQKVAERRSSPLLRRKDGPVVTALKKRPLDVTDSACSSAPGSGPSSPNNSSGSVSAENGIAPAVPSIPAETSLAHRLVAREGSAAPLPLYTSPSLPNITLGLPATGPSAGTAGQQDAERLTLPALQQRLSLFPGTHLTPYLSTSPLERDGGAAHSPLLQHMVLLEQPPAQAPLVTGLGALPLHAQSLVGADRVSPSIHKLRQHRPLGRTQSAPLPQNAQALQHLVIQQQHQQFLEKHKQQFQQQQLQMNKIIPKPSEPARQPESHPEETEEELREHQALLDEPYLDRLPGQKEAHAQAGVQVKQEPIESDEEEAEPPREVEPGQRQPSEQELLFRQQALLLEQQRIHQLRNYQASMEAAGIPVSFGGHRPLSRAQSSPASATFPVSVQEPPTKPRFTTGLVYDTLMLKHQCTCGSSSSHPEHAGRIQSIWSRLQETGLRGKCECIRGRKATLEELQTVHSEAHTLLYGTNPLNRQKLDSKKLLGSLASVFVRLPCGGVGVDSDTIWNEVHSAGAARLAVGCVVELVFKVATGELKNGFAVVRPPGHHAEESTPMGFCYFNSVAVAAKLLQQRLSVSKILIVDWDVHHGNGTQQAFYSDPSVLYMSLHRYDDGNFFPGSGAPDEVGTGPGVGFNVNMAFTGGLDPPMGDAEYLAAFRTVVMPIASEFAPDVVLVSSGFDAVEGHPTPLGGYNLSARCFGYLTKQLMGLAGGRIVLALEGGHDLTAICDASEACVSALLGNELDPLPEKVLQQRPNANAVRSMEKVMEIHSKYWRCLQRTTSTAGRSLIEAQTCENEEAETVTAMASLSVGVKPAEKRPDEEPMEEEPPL
Histone deacetylase 9 (Homo sapiens), sequence (Q9UKV0 whole entry): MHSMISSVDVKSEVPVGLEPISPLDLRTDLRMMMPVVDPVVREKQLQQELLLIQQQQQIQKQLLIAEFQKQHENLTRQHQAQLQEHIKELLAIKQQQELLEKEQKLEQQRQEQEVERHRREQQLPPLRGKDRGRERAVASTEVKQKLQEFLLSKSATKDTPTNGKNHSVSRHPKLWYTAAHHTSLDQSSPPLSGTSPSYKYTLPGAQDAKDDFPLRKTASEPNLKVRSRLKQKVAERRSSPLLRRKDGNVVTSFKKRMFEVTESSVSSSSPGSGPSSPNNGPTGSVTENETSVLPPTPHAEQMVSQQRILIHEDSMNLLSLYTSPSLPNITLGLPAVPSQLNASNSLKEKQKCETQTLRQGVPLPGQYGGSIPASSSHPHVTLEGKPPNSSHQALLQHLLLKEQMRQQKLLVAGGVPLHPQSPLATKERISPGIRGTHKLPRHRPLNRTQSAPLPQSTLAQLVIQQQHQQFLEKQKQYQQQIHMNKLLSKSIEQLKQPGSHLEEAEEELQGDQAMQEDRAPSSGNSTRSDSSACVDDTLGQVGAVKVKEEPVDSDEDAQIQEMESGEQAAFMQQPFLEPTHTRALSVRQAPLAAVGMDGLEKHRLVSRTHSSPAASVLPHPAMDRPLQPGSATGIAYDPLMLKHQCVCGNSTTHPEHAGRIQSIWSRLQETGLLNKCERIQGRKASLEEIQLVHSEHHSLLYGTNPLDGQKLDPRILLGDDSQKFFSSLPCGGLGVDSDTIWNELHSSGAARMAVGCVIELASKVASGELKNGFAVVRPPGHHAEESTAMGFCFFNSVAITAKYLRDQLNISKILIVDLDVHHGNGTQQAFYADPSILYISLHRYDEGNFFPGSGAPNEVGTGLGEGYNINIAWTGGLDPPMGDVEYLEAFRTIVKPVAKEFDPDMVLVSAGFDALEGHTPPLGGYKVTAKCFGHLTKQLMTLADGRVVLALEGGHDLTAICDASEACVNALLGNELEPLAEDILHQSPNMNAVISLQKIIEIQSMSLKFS
Histone deacetylase 2 (Homo sapiens), sequence (Q92769 whole entry): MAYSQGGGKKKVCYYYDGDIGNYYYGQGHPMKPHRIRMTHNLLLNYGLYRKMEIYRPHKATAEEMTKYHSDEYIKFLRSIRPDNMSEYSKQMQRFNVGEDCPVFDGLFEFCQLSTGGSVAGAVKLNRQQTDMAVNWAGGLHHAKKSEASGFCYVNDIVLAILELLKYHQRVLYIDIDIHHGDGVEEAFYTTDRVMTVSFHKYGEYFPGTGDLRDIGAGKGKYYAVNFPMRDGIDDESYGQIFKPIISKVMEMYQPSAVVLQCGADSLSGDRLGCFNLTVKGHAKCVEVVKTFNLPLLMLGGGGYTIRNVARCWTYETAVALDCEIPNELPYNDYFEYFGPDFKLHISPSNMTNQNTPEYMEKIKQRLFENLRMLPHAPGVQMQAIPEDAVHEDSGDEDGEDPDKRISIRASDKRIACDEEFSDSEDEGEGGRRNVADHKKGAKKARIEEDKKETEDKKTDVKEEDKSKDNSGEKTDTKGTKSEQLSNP
Histone deacetylase 3, sequence (O15379 whole entry): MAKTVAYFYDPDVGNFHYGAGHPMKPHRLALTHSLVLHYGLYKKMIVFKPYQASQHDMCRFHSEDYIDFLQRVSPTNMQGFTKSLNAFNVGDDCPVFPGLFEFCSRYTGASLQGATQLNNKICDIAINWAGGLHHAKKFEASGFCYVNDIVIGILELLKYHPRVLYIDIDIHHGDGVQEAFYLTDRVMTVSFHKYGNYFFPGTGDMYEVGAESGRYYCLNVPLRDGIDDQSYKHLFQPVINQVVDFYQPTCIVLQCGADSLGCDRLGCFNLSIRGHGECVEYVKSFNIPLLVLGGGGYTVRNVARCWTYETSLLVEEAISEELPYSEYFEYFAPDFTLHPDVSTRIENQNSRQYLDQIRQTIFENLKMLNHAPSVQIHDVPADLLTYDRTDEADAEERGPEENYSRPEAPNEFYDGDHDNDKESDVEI
Histone deacetylase 5 (Homo sapiens), sequence (Q9UQL6 whole entry): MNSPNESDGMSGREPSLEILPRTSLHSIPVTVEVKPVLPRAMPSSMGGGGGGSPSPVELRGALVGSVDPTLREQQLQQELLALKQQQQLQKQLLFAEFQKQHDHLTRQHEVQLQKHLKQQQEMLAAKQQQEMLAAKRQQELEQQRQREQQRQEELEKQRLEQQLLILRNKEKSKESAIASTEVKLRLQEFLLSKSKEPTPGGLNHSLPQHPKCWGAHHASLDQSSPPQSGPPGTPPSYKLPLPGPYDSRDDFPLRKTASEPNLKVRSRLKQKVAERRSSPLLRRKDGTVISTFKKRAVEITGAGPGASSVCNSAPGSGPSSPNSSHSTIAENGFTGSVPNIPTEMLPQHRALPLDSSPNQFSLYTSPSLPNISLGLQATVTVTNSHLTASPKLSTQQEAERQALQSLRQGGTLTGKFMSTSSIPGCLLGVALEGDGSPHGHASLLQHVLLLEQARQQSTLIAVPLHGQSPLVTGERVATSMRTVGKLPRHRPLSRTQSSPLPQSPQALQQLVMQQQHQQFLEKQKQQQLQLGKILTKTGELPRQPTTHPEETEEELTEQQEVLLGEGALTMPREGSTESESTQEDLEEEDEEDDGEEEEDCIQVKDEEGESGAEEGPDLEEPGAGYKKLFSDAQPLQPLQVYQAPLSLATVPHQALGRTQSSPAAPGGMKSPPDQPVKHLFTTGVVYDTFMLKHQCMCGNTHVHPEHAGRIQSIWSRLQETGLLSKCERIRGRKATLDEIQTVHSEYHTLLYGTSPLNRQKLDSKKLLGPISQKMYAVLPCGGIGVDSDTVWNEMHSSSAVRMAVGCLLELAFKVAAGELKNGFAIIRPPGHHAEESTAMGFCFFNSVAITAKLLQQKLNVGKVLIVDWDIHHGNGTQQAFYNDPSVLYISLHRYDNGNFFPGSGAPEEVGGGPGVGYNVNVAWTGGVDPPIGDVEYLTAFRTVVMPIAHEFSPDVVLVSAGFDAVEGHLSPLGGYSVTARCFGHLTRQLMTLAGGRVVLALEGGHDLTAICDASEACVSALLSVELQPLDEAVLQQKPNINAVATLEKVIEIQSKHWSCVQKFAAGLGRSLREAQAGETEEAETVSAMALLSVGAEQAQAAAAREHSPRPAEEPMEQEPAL

With `CNC(=O)CCCCC[C@H](NC(=O)c1cncs1)c1ncc(-c2ccc(-c3ccn[nH]3)cc2)[nH]1`, the inhibition result (in [1]; in [5]; at Histone deacetylase 1 [6]; in series [9]; in series [10]; in series [12]) was “inactive” throughout. In series [14], the inhibition entry was “inactive”. In addition, the values for the EC50 (in the series on Plasmodium falciparum; in series [13]) were 0.45 µM and 0.35 µM, respectively. In addition, the CC50 at 72 h in [2] and in series [3] was greater than 25 µM throughout. The IC50 is 1.85 µM at Histone deacetylase 1 [4], 0.33 µM on Histone deacetylase 3 and 16.6 µM in [16]. Besides, the microsomal CLint at 1 µM was found to be 19 µL/min/mg in [7], 12 µL/min/mg in series [11] and 27 µL/min/mg in [15]. Moreover, the clearance in [8] is 247 mL/min/kg.
